# CYP2C9 inh: inhibitors of human CYP2C9; inhibition, % at 5 µM; CYP2C9 Supersomes, luciferin-H conversion, luminescence; 96,000 tested, 20% active; P11712; AID 777;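 active means blocking of liver enzyme CYP2C9 beyond about 50% at 5 µM, limit read from the data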
# CYP2C19 activ: increases human CYP2C19 enzyme activity | recombinant CYP2C19, luciferin-H EGE luminescence; stronger effect = higher value; 0 = fully inhibited enzyme, 1 = untreated enzyme | activation factor at 5 µM | 96,000 tested, under 10 active | AID 1025;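 active means activation factor of at least 2 at 5 µM in the primary screen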;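 further: 0 = wells with 2.5 mM tranylcypromine and 1 = vehicle-only wells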
# Target sequence (P33261 whole entry, looked up): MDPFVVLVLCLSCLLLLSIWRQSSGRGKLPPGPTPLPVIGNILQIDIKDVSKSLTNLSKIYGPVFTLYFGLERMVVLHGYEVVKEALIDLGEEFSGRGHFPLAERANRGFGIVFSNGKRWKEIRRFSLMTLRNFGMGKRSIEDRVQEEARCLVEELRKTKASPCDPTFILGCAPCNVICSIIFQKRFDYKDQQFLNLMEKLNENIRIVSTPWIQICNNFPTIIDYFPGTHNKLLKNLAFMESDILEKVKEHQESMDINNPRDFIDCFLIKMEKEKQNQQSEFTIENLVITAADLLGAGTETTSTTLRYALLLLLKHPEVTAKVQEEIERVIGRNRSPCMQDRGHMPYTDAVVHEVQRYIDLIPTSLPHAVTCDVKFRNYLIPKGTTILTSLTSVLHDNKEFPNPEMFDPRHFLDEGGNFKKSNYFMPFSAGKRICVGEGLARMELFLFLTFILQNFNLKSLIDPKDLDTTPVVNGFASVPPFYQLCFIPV
# Ecoli tolC: growth inhibitors of E. coli BW25113 tolC mutant; OD615; growth inhibition, % at 10 µM (by protocol); 65,000 tested, 2.2% active;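 active means growth inhibition at or above a cutoff equal to the mean over every tested compound plus 3 SD, cut at about 60% in these data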;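 further: growth measured after 20 h incubation at 37 °C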
#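 Test system: E. coli BW25113 ΔtolC::kan bacteria; incubation: 37 °C, 20 h exposure; medium: LB broth supplemented with 50 µg/mL kanamycin; read-out basis: percent growth inhibition; signal: A615 absorbance measurement; compound: 10 µM final, single dose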
# CYP2C9 activ: activators of human CYP2C9 | P11712 | recombinant CYP2C9, luciferin-H conversion, luminescence; stronger effect = higher value; factor 1 = untreated enzyme, 0 = blocked | activation factor at 5 µM | 96,000 tested, 1.4% active;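 active means activation factor of 2 or more for CYP2C9 at a 5 µM dose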;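 further: 0 = sulfaphenazole-blocked wells and 1 = vehicle-only wells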
# E coli WT exp: E. coli BW25113 growth inhibition, expanded screen | AID 710 | OD600 absorbance | 98,000 tested, 0.15% active | growth inhibition, % at 100 µM;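 active means growth inhibition above about 50% at one test dose, limit read from the data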;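 further: growth measured after 20 h incubation at 37 °C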
# CYP2C19 inh: blocks human cytochrome P450 2C19. 96,000 tested, 21% active. AID 778. CYP2C19 Supersomes, luciferin-H EGE luminescence, 30 min. inhibition, % at 5 µM;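 active means CYP2C19 inhibition above a set limit at 5 µM in the primary screen, cut at about 50% in these data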;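 further: plate controls were negative control wells for no effect and 2.5 mM tranylcypromine positive control for full effect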
# Active calls of the source: *; nt = no result shown. In the library only some 29% were active in any assay of this set; here they are far more common.
SMILES,CYP2C9 inh,CYP2C19 activ,Ecoli tolC,CYP2C9 activ,E coli WT exp,CYP2C19 inh
COc1ccc(NC(=O)c2ccccn2)cc1,20,0.7,nt,0.8,19,26
CC1NC(=O)NC1CCCCC(=O)O (stereo not given),-4,1,-8,1,-6,-4
Cc1cc2nc(C)n(CCCNC(=O)Nc3cccc4ccccc34)c2cc1C,57*,0.5,nt,0.4,-2,46
O=C(CSCc1cccc(CSCC(=O)Nc2ccccc2)n1)Nc1ccccc1,65*,0.5,nt,0.4,-16,53*
CC(=O)N1C(Nc2ccc(Cl)cc2)CCN1c1ccccc1 (stereo not given),5,0.8,nt,1,-1,18
COc1cccc(N2CC(O)=C(c3ccccc3)C2=N)c1,-6,0.9,nt,1.1,5,12
CC(=O)OC1COC(N2CCc3cc(Br)c([N+](=O)[O-])cc32)C(OC(C)=O)C1OC(C)=O (stereo not given),94*,0.1,nt,0.1,3,88*
COc1ccc(OC)c(NC(=O)C2CCN(c3nc(C)cc(C)n3)CC2)c1,-33,0.9,-14,1.3,-2,13
CCOC(=O)/C(C(C)=O)=C1\OC(=O)c2ccccc21,58*,0.8,-10,0.4,-5,20
S=C(NCCSCc1c(Cl)cccc1Cl)Nc1ccccc1,48,0.6,nt,0.5,-14,44
CCSc1nnc(-c2cccnc2)n1-c1ccc(Cl)c(C)c1,12,0.9,nt,0.9,-3,13
CCOC(=O)c1c(C)[nH]c(C(C)=O)c1C,56*,0.5,-7,0.4,-5,51*
Cc1nn(Cc2ccccc2)c(Cl)c1C(=O)OCc1nnc(-c2ccc(Cl)cc2)o1,62*,0.6,41,0.4,-19,40
N#CCCn1c(Cl)nc2ccccc21,-3,1,-13,1,8,4
COc1ccc(CCNC(=O)CN2CCN(c3cccc(C(F)(F)F)c3)CC2)cc1,76*,0.2,nt,0.2,0,76*
Cc1ccc(-n2ncc3c(=O)n(CC(=O)NCC4CCCO4)cnc32)cc1 (stereo not given),-4,1.1,-20,1,6,-6
CNc1oc(-c2ccccc2Cl)nc1C#N,16,0.7,15,0.8,13,26
Cc1csc(SCc2nnc(-c3ccc(Cl)cc3)o2)n1,24,0.4,nt,0.8,5,62*
Cc1cccc(-c2nsc(SCC(=O)N3CCCC3)n2)c1,-11,0.5,14,1.1,-15,50*
O=C(CSC1=NCCS1)N1CCOCC1,30,0.9,-15,0.7,-10,8
N#CC1=C(N)Oc2n[nH]c(-c3ccccc3)c2C1c1cccnc1 (stereo not given),23,0.6,2,0.8,12,38
O=C(COc1ccccc1)Nc1ccc(S(=O)(=O)N2CCOCC2)cc1,18,1,-5,0.8,-1,1
CN=C(Nc1ccc(Cl)cc1)c1cccc(C(F)(F)F)c1,23,0.3,nt,0.8,17,74*
CCOC(=O)N1CC=C2C(C#N)=C(N)C(C#N)(C#N)[C@H](c3ccccc3OCC)[C@H]2C1,13,0.8,2,0.9,5,15
O=C(c1ccc2c(c1)c(=O)oc1ccccc12)N1CCCCC1,nt,nt,-1,nt,nt,nt
SMILES,CYP2C9 inh,CYP2C19 activ,Ecoli tolC,CYP2C9 activ,E coli WT exp,CYP2C19 inh
Cc1cc(/C=C2\SC(=Nc3ccccc3)NC2=O)c(C)n1-c1ccc(S(N)(=O)=O)cc1,60*,0.8,nt,0.4,2,19
CCOC(=O)NC(CC(=O)O)c1ccc(OC)cc1 (stereo not given),-30,1.1,-17,1.3,-10,-10
S=C(NCCSCc1ccc(Cl)cc1Cl)Nc1ccccc1,-131,0.5,nt,2.3*,-18,52*
Cc1cccc(NC(=O)c2ccccc2NC(=O)Cc2ccccc2)c1C,nt,nt,nt,nt,-10,nt
Cc1cc(Nc2cc(C(=O)O)ccc2C)n2ncnc2n1,1,1,-14,1,-4,-2
Cc1cc(NC(=O)CN2CCN(c3ccccc3O)CC2)no1,44,0.7,-10,0.6,2,27
O=C(Cc1c[nH]c2ccccc12)Nc1nccs1,21,0.5,22,0.8,20,55*
O=C(NCc1cccs1)c1cccc(Nc2nc3ccc(Br)cc3[nH]2)c1,83*,0.7,nt,0.2,10,33
COC(=O)CSc1nnc(C2COc3ccccc3O2)n1-c1ccccc1 (stereo not given),16,0.4,10,0.8,6,58*
O=C(NCc1ccc(Cl)cc1Cl)C(=O)N1CCCCC1,-282,0.8,nt,3.8*,4,17
O=C(c1ccco1)N1CCN(CC2CC3C=CC2C3)CC1 (stereo not given),-7,0.9,-10,1.1,-1,10
CCOC(=O)N1CCN(C(=O)CSc2nc3ccccc3c(=O)n2-c2ccccc2)CC1,98*,0.4,9,0,-4,56*
CC1(C)C(C#N)=C(N)OC2=C1C(=O)CCC2,40,0.3,-4,0.6,4,68*
O=C(CCCn1c(SCC(=O)c2ccc(F)cc2)nc2ccccc2c1=O)NCc1ccccc1,90*,0.3,nt,0.1,-13,71*
Clc1ccccc1-c1nnc2sc(-c3cccs3)nn12,61*,0.6,-1,0.4,0,42
CCCCNc1c([N+](=O)[O-])cc(C)cc1[N+](=O)[O-],20,0.9,nt,0.8,6,14
CCCS(=O)(=O)N1CCN(C(=O)c2cccc(OC)c2)CC1,11,0.2,-20,0.9,4,78*
CCOC(=O)c1c(C)oc2c1c(C=NCC1CCCO1)c(O)c1ccccc12 (stereo not given),27,0.9,-5,0.7,-11,11
COc1ccc(N2CCN(CCCNC(=O)CC3Oc4ccc(C)cc4NC3=O)CC2)cc1 (stereo not given),77*,0.9,-5,0.2,6,13
CC1CCN(c2ccc(C(=O)NCCc3ccccc3)cn2)CC1,67*,0.9,32,0.3,-8,11
CC(=O)c1cccc(NC(=O)C2CCN(S(=O)(=O)c3ccc(C)cc3)CC2)c1,nt,nt,-1,nt,nt,nt
CC(=O)c1c(NCCc2ccccc2)cc(C)oc1=O,33,0.4,-6,0.7,7,57*

# Screens: PubChem, several laboratories
